In series [1] the target is T1, Autotaxin (Homo sapiens, UniProt Q13822). Put plainly: Inhibition of human recombinant autotaxin expressed in insect Sf9 cells using FS-3 as substrate at 1 uM preincubated for 10 mins prior substrate addition measured up to 60 mins by FRET-based analysis.
Series [2] concerns the target T1, Autotaxin. Put plainly: Inhibition of human recombinant autotaxin expressed in insect Sf9 cells using FS-3 as substrate preincubated for 10 mins prior substrate addition measured up to 60 mins by FRET-based analysis.
Series [3] can be described thus: Metabolic stability of the compound assessed as reduction in dephosphorylation at […] after 24 hrs by phosphomolybdate blue assay in presence of bovine intestinal mucosal alkaline phosphatase. It counts as ADME. As to conditions: cattle, isolated protein. The method, boiled down: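 Substrate incubated with the phosphatase at 37 °C for 24 h. Dephosphorylation is followed by quantifying liberated inorganic phosphate with a modified phosphomolybdate blue assay.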

The structures appear in SMILES notation.

Broadly, the inhibition is the share of the control response that was lost under treatment. The term IC50 denotes the concentration needed to halve the response being measured. `CCCCCCCCCCCCCC(=O)OCC(COP(=O)(O)O)OC` (stereo not given): the inhibition on Autotaxin [1] is 57.7%. Moreover, the IC50 at Autotaxin [2] was 704 nM.

Consider `CCCCCCCCCCCC(=O)OCC(COP(=O)(O)S)OC` (stereo not given), for which the inhibition on Autotaxin [1] worked out at 36.7%. The IC50 on Autotaxin [2] amounted to 2410 nM.

For `CCCCCCCC/C=C\CCCCCCCC(=O)OCC(COP(=O)(O)S)OC` (stereo not given), the inhibition at Autotaxin [1] worked out at 77.8%. In addition, the IC50 at Autotaxin [2] worked out at 356 nM.

Take `CCCCCCCCCCCC(=O)OCC(COP(=O)(O)O)OC` (stereo not given): the inhibition at Autotaxin [1] came to 45.5%. Besides, at Autotaxin [2], the IC50 was 1200 nM.

In the case of `CCCCCCCCCCCCCC(=O)OCC(COP(=O)(O)S)OC` (stereo not given), the inhibition on Autotaxin [1] stood at 62.3%. The IC50 on Autotaxin [2] was 596 nM.

On to `CCCCCCCCCCCCCCCCCC(=O)OCC(COP(=O)(O)S)OC` (stereo not given), for which the inhibition on Autotaxin [1] worked out at 35.5%. The IC50 at Autotaxin [2] is 2420 nM.

Consider `CCCCCCCCCCCCCCCC(=O)OCC(COP(=O)(O)O)OC` (stereo not given), for which, on Autotaxin [1], the inhibition stood at 74.5%. Also, the IC50 at Autotaxin [2] turned out to be 361 nM.

Turning to `CCCCCCCC/C=C\CCCCCCCC(=O)OC[C@@H](O)COP(=O)(O)O` [LYSOPHOSPHATIDIC ACID], the Stability result in series [3] is on record as “Unstable”.

For `CCCCCCCCCCCCCCCC(=O)OCC(COP(=O)(O)S)OC` (stereo not given), the inhibition on Autotaxin [1] amounted to 64.7%. In addition, the IC50 at Autotaxin [2] is 512 nM.

`CCCCCCCCCCCCCCCCCC(=O)OCC(COP(=O)(O)O)OC` (stereo not given): the inhibition on Autotaxin [1] turned out to be 49.7%. Also, the IC50 at Autotaxin [2] is 1010 nM.

With `CCCCCCCCCCCCCCCCCC(=O)OC[C@@H](O)CC(Br)P(=O)(O)O` (stereo not given in full), the inhibition at Autotaxin [1] turned out to be 86.1%. Further, the IC50 at Autotaxin [2] is 170 nM. For the same molecule, the Stability entry in series [3] is given as “Stable”.

Consider `CCCCCCCC/C=C\CCCCCCCC(=O)OCC(COP(=O)(O)O)OC` (stereo not given), for which the inhibition on Autotaxin [1] is 81.3%. The IC50 at Autotaxin [2] came out at 220 nM. Further, in series [3], the Stability entry is “Stable”.

The values above are taken from ChEMBL document CHEMBL2016575, “The chemical synthesis of metabolically stabilized 2-OMe-LPA analogues and preliminary studies of their inhibitory activity toward autotaxin” (Bioorg Med Chem Lett, 2012).
